Data on 13 molecules can be found in article PMC2843942 (Journal of the American Chemical Society, 2010).

Assay [1] concerns the target T1, GST-LSD1 (Homo sapiens, UniProt O60341). The settings on record: cited from earlier work; for inactivation of LSD1: result in words.
Assay [2] deals with GST-LSD1 (aa 171-852) (UniProt O60341). Kind of assay: enzyme inhibition kinetics.
The target is the same in assay [3]. Kind of assay: enzyme inactivation kinetics.
The target in assay [4] is T1, GST-LSD1. The settings on record: 500 µM phenelzine, 30 min preincubation, 10 µM substrate.
Assay [5] deals with methylation of Lys-4 of histone H3 in α-23 cells. Particulars: 10 µM phenelzine, one hour, ChIP.
Assay [6] relates to TSHalpha luciferase reporter in α-23 cells derived from GH3 cells. The settings on record: 10 µM phenelzine, 24 hours, with or without 0.1 µM T3.
In assay [7] the target is T1, GST-LSD1. Briefly: peroxidase-coupled assay. The settings on record: for k(inact): 185 nM GST-LSD1, Kitz-Wilson analysis; for KI (inactivation): 185 nM GST-LSD1, 240 µM substrate, extrapolated to zero substrate, Kitz-Wilson; for time-dependent inactivation of LSD1: result in words. Type of assay: biochemical.
The target in assay [8] is T1, GST-LSD1. Kind of assay: Amplex Red horseradish peroxidase coupled assay detecting H2O2. The class given is biochemical. In short, it runs like this:
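Human GST-LSD1 (aa 171–852) from E. coli, at 25 nM, in 50 mM HEPES pH 7.5 with 0.1 mM Amplex Red and 0.76 µM horseradish peroxidase. Dimethyl-Lys-4 H3-21 substrate started 150 µL reactions, aerobic, at 25 °C. For inactivation, test compound and substrate (600 µM final) were added together. H2O2 was followed at 571 nm (ε 52,000 M−1 cm−1) from initial velocities.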

The mark [9] stands for this setting: 25 nM LSD1, 600 µM substrate, Amplex Red.

Read-outs that look alike come from different tables or passages of the source. A value given as a limit tells only on which side of the number the result lay.

As to “exo-cyclopropyl-Lys-4 H3-21 [compound 6]”, on GST-LSD1 [1], the “inactivation of LSD1” value is reported as “did not inactivate LSD1”. The inhibition constant (Ki) at GST-LSD1 [1] (reversible inhibitor, estimated, obtained previously) was 2700 ± 740 nM.
“endo-cyclopropyl-Lys-4 H3-21 (7) (from UniProt P68431 2-22) (peptide)” yielded a Ki in the assay with GST-LSD1 (aa 171-852) [2] of 6110 nM.
For “trans-3-chloroallyl-Lys-4 H3-21 (4) (from UniProt P68431 2-22) (peptide)”, the Ki(inact) with GST-LSD1 (aa 171-852) [3] came out at 763 nM.
On to `NNCCc1ccccc1` [phenelzine, phenethylhydrazine], for which the “demethylation of H3-21 dimethyl-Lys substrate peptide by treated LSD1” value at GST-LSD1 [4] was “unable to induce loss of a methyl group”. In assay [5], the “mono and dimethylation of Lys-4 H3 at TSHalpha reporter region” value is “enhanced”; the “trimethylation level of Lys-4 H3 at TSHalpha reporter region” value was “unaffected”. Moreover, the “luciferase activity of TSHalpha reporter” value in assay [6] was “increases luciferase activity both in the absence and presence of T3”. Moreover, the “k(inact)” value at GST-LSD1 [7] was 0.955 ± 0.085 min⁻¹.
“hydrazino-Lys-4 H3-21 (18) (from UniProt P68431 2-22) (peptide)”: the Ki(inact) in the assay with GST-LSD1 (aa 171-852) [3] amounted to 4.35 nM.
Same read-out and setting: the figure for “cis-3-chloroallyl-Lys-4 H3-21 (3) (from UniProt P68431 2-22) (peptide)” is 955 nM.
As to `C#CCN(C)Cc1ccccc1` [pargyline, reference compound], the “inactivation of LSD1” value at GST-LSD1 [1] is “failed in subsequent studies to appreciably inactivate LSD1”.
Regarding “endo-dimethylcyclopropyl-Lys-4 H3-21 (8) (from UniProt P68431 2-22) (peptide)”, the Ki with GST-LSD1 (aa 171-852) [2] came to 24200 nM.
Turning to “trans-3-chloroallyl-Lys-4 H3-21 [compound 4]”, on GST-LSD1 [7], the KI (inactivation) was 763 ± 120 nM; the “k(inact)” value was determined as 0.128 ± 0.0087 min⁻¹; the “time-dependent inactivation of LSD1” value is “time- and concentration-dependent inactivation”.
As to propargyl-Lys-4 H3-21 [compound 1], at GST-LSD1 [1] (obtained previously), the KI (inactivation) is 775 ± 160 nM and the “k(inact)” value is 0.304 ± 0.033 min⁻¹.
Consider “cis-3-chloroallyl-Lys-4 H3-21 [compound 3]”, for which, on GST-LSD1 [7], the “kinact/Ki(inact) fold difference from peptide 2” value is recorded as no more than 5 fold; the KI (inactivation) was 955 ± 150 nM; the “k(inact)” value amounted to 0.545 ± 0.038 min⁻¹; the “time-dependent inactivation of LSD1” value is “time- and concentration-dependent inactivation”.
For hydrazino-Lys-4 H3-21 [compound 18], on GST-LSD1 [8], the “fold more efficient in inhibiting demethylation than propargylamine-H3 derivatives” value is reported as “more than 20 fold”. At GST-LSD1 [8] (setting [9]), the KI (inactivation) was 4.35 ± 0.86 nM and the “k(inact)” value was found to be 0.247 ± 0.018 min⁻¹. Besides, on GST-LSD1 [8] (versus N-methylpropargylamine peptide 2), the “fold more potent than 2 as LSD1 inactivator” value is on record as “approximately 25 fold”. For the same molecule, on GST-LSD1 [7], the “time-dependent inactivation of LSD1” value is “highly potent time-dependent inhibitor”.
With “dimethyl-Lys-4 H3-21 [reference compound]”, the turnover number (kcat) at GST-LSD1 [8] (GST-LSD1 with this substrate, 25 nM enzyme, Amplex Red) was found to be 0.0583 ± 0.0033 s⁻¹; on GST-LSD1 [7] (GST-LSD1 with this substrate, 185 nM enzyme), 0.075 ± 0.0017 s⁻¹. Further, the Michaelis constant (Km) amounted to 20 ± 3 µM on GST-LSD1 [8] (substrate of GST-LSD1, 25 nM enzyme, Amplex Red) and 21 ± 2 µM at GST-LSD1 [7] (substrate of GST-LSD1, 185 nM enzyme, pH 7.5, 25 °C).

In general, Ki refers to the dissociation constant of the complex between target and ligand, obtained from inhibition or displacement. As usually defined, the kcat is the number of substrate molecules converted per active site and unit of time at saturation. In general, Km refers to the concentration of substrate that gives half-maximal velocity.
